This is an account of results in ChEMBL document CHEMBL1130330, “Synthesis of gonadotropin-releasing hormone III analogs. Structure-antitumor activity relationships” (1997).

Square brackets hold non-standard residues; d marks the D form. Peptide text beside a SMILES is read from it. pGlu = O=C1CC[C@@H](C(=O)O)N1

The species entered for assay [1] is Homo sapiens. The experiment in a line: (§1) The concentration to inhibit colony formation of MCF-7 human tumor cell lines. Format: functional, MCF7. In short, it runs like this: (§2)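 Clonogenic assay on human tumor cell lines, with each peptide at 50 (unit as printed). Colony formation reflects cell survival. Results are given as % inhibition of colony formation relative to untreated controls, mean ± deviation.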

Assay [2] concerns Ishikawa. The experiment in a line: The concentration to inhibit colony formation of Ishikawa human tumor cell lines. The class given is functional. In short, it runs like this: as §2
The test system of assay [3] is MCF7. As to the kind of experiment: The concentration to inhibit cell proliferation of MCF-7 human tumor cell lines. Format: functional. In short, it runs like this: (§3)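 Cell proliferation assay with peptide treatment. Cells are released from Petri dishes by trypsinization and counted directly. Results are expressed as percentage of control values.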
Assay [4] concerns MCF7. The experiment in a line: The concentration to inhibit cell proliferation of MCF-7 human tumor cell lines using the sulforhodamine B assay. The class given is functional. The gist of the method: (§4)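 Sulforhodamine B assay with each peptide at 50 (unit as printed). Dye bound to cells is quantified spectrophotometrically. Results are expressed as % inhibition relative to control, mean ± deviation.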

Assay [5] relates to MDA-MB-231. The experiment in a line: The concentration to inhibit cell proliferation of MDA-MB-231 human tumor cell lines. The class given is functional. The gist of the method: as §3
For assay [6], the system named is MDA-MB-231. The experiment in a line: The concentration to inhibit cell proliferation of MDA-MB-231 human tumor cell lines using the sulforhodamine B assay. Format: functional. The gist of the method: as §4
Assay [7] deals with MDA-MB-231. The experiment in a line: The concentration to inhibit colony formation of MDA-MB-231 human tumor cell lines. Format: functional. The gist of the method:
as §2

Assay [8] concerns LNCaP. The experiment in a line: The concentration to inhibit cell proliferation of LNCaP human tumor cell lines. Format: functional.
The subject of assay [9] is LNCaP. The experiment in a line: The concentration to inhibit cell proliferation of LNCaP human tumor cell lines using the sulforhodamine B assay. Format: functional. The gist of the method: as §4
Assay [10] deals with MCF7. The assay is described as §1. Format: functional. The gist of the method: as §2
Assay [11] has as its system PC-3. The experiment in a line: The concentration to inhibit cell proliferation of PC3 human tumor cell lines. The class given is functional. The gist of the method:
as §3

Assay [12] deals with PC-3. The experiment in a line: The concentration to inhibit cell proliferation of PC3 human tumor cell lines using the sulforhodamine B assay. Format: functional. In short, it runs like this: as §4
Assay [13] has as its system PC-3. As to the kind of experiment: The concentration to inhibit colony formation of PC3 human tumor cell lines. Format: functional. The gist of the method: as §2

For orientation: Inhibition means how much of the control response was suppressed. The low end stands for little suppression, the high end for strong suppression. For the molecule `NCCCC[C@H](NC(=O)[C@H](Cc1c[nH]c2ccccc12)NC(=O)[C@H](CC(=O)O)NC(=O)[C@H](Cc1c[nH]cn1)NC(=O)[C@H](CO)NC(=O)[C@H](Cc1c[nH]c2ccccc12)NC(=O)[C@H](Cc1c[nH]cn1)NC(=O)[C@@H]1CCC(=O)N1)C(=O)N1CCC[C@H]1C(=O)NCC(N)=O`, the Inhibition is on record as 18% in assay [1]; 18% in [2]; 18% in assay [3]; 20% in [4]; 18% in [5]; 19% in assay [6]. The Inhibition in [7] turned out to be 44%; in assay [8] it was 32%; in assay [9], 40%; in assay [10] it was 45%; in [11] it was 14%; in assay [12], 12%. In assay [13], this molecule yielded an Inhibition of 21%.

`NCCCC[C@H](NC(=O)[C@H](Cc1ccccc1)NC(=O)[C@H](CC(=O)O)NC(=O)[C@H](Cc1c[nH]cn1)NC(=O)[C@H](CO)NC(=O)[C@H](Cc1c[nH]c2ccccc12)NC(=O)[C@H](Cc1c[nH]cn1)NC(=O)[C@@H]1CCC(=O)N1)C(=O)N1CCC[C@H]1C(=O)NCC(N)=O`: the Inhibition in assay [7] amounted to 21%; in [10] it was 26%.

On to `NCCCC[C@H](NC(=O)[C@H](Cc1c[nH]c2ccccc12)NC(=O)[C@H](CC(=O)O)NC(=O)[C@H](Cc1c[nH]cn1)NC(=O)[C@H](CO)NC(=O)[C@H](Cc1c[nH]c2ccccc12)NC(=O)[C@H](Cc1c[nH]cn1)NC(=O)[C@@H]1CCC(=O)N1)C(=O)N1CC=C[C@H]1C(=O)NCC(N)=O`, for which the Inhibition is on record as 21% in assay [2]; 19% in [4]; 18% in assay [6]; 42% in [7]; 42% in [10]; 14% in assay [12]. Also, in assay [13], the Inhibition stood at 19%.

Turning to `C[C@@H](NC(=O)[C@@H]1CCCN1C(=O)[C@H](CCCCN)NC(=O)[C@H](Cc1c[nH]c2ccccc12)NC(=O)[C@H](CC(=O)O)NC(=O)[C@H](Cc1c[nH]cn1)NC(=O)[C@H](CO)NC(=O)[C@H](Cc1c[nH]c2ccccc12)NC(=O)[C@H](Cc1c[nH]cn1)NC(=O)[C@@H]1CCC(=O)N1)C(N)=O`, the Inhibition was 6% in assay [2]; 8% in assay [4]; 8% in assay [6]; 15% in [7]; 4% in assay [10]; 2% in [12]. This molecule also yielded an Inhibition in [13] of 3%.

As for `NCCCC[C@H](NC(=O)[C@H](Cc1cn(C=O)c2ccccc12)NC(=O)[C@H](CC(=O)O)NC(=O)[C@H](Cc1c[nH]cn1)NC(=O)[C@H](CO)NC(=O)[C@H](Cc1cn(C=O)c2ccccc12)NC(=O)[C@H](Cc1c[nH]cn1)NC(=O)[C@@H]1CCC(=O)N1)C(=O)N1CC=C[C@H]1C(=O)NCC(N)=O`, the Inhibition amounted to 24% in assay [2], 32% in assay [7], 31% in assay [10] and 20% in assay [13].

In the case of `CC(C)C[C@H](NC(=O)CNC(=O)[C@H](Cc1ccc(O)cc1)NC(=O)[C@H](CO)NC(=O)[C@H](Cc1c[nH]c2ccccc12)NC(=O)[C@H](Cc1c[nH]cn1)NC(=O)[C@@H]1CCC(=O)N1)C(=O)N[C@@H](CCCN=C(N)N)C(=O)N1CCC[C@H]1C(=O)NCC(N)=O`, the Inhibition in assay [2] is listed as 17%; in assay [7], 29%; in assay [10] it was 27%; in assay [13], 15%.

On to `NC(=O)CNC(=O)[C@@H]1CCCN1C(=O)[C@@H]1CCCCNC(=O)C[C@H](NC(=O)[C@H](Cc2c[nH]cn2)NC(=O)[C@H](CO)NC(=O)[C@H](Cc2c[nH]c3ccccc23)NC(=O)[C@H](Cc2c[nH]cn2)NC(=O)[C@@H]2CCC(=O)N2)C(=O)N[C@@H](Cc2c[nH]c3ccccc23)C(=O)N1`, for which the Inhibition is recorded as 16% in assay [2]; 20% in assay [4]; 16% in [6]; 27% in [7]; 44% in assay [10]; 11% in assay [12]. Moreover, in assay [13], the Inhibition was determined as 18%.

As to `NCCCC[C@H](NC(=O)[C@H](Cc1c[nH]c2ccccc12)NC(=O)[C@H](Cc1c[nH]cn1)NC(=O)[C@@H]1CCC(=O)N1)C(=O)N[C@@H](Cc1c[nH]cn1)C(=O)N[C@@H](CC(=O)O)C(=O)N[C@@H](Cc1c[nH]c2ccccc12)C(=O)N[C@@H](CCCCN)C(=O)N1CCC[C@H]1C(=O)NCC(N)=O`, the Inhibition in assay [2] is listed as 21%; in assay [7], 35%; in assay [10] it was 40%; in assay [13] it was 15%.

`CC(=O)NCCCC[C@H](NC(=O)[C@H](Cc1c[nH]c2ccccc12)NC(=O)[C@H](Cc1c[nH]cn1)NC(=O)[C@@H]1CCC(=O)N1)C(=O)N[C@@H](Cc1c[nH]cn1)C(=O)N[C@@H](CC(=O)O)C(=O)N[C@@H](Cc1c[nH]c2ccccc12)C(=O)N[C@@H](CCCCN)C(=O)N1CCC[C@H]1C(=O)NCC(N)=O`: the Inhibition in [2] is given as 14%; in assay [7], 42%; in [10], 52%; in [13], 12%.

In the case of `NCCCC[C@H](NC(=O)[C@H](Cc1c[nH]c2ccccc12)NC(=O)[C@H](CCC(=O)O)NC(=O)[C@H](Cc1c[nH]cn1)NC(=O)[C@H](CO)NC(=O)[C@H](Cc1c[nH]c2ccccc12)NC(=O)[C@H](Cc1c[nH]cn1)NC(=O)[C@@H]1CCC(=O)N1)C(=O)N1CCC[C@H]1C(=O)NCC(N)=O`, the Inhibition in [2] turned out to be 5%; in assay [4], 17%; in [6], 27%; in assay [7] it was 25%; in assay [10], 44%; in assay [12], 12%. Further, the Inhibition in [13] stood at 20%.

On to `NCCCC[C@H](NC(=O)[C@H](CO)NC(=O)[C@H](Cc1c[nH]c2ccccc12)NC(=O)[C@H](Cc1c[nH]cn1)NC(=O)[C@@H]1CCC(=O)N1)C(=O)N[C@H]1CC(=O)NCCCC[C@@H](C(=O)N2CCC[C@H]2C(=O)NCC(N)=O)NC(=O)[C@H](Cc2c[nH]c3ccccc23)NC1=O`, for which the Inhibition worked out at 13% in assay [2]; 19% in assay [4]; 21% in [6]; 27% in assay [7]; 44% in [10]; 16% in assay [12]. Besides, the Inhibition in [13] was found to be 11%.

Turning to `NCCCC[C@H](NC(=O)[C@H](CO)NC(=O)[C@H](Cc1c[nH]c2ccccc12)NC(=O)[C@H](Cc1c[nH]cn1)NC(=O)[C@@H]1CCC(=O)N1)C(=O)N[C@@H](CC(=O)O)C(=O)N[C@@H](Cc1c[nH]c2ccccc12)C(=O)N[C@@H](CCCCN)C(=O)N1CCC[C@H]1C(=O)NCC(N)=O`, the Inhibition in [2] is 6%; in assay [4] it was 4%; in assay [6], 2%; in assay [7], 4%; in assay [10] it was 5%; in assay [13], 0%.

Consider `CCNC(=O)[C@@H]1CCCN1C(=O)[C@H](CCCCN)NC(=O)[C@H](Cc1c[nH]c2ccccc12)NC(=O)[C@H](CC(=O)O)NC(=O)[C@H](Cc1c[nH]cn1)NC(=O)[C@H](CO)NC(=O)[C@H](Cc1c[nH]c2ccccc12)NC(=O)[C@H](Cc1c[nH]cn1)NC(=O)[C@@H]1CCC(=O)N1` ([pGlu]HWSHDWKP-NHEt), for which the Inhibition in assay [2] is given as 13%; in assay [4], 20%; in assay [6] it was 32%; in [7], 27%; in assay [10] it was 28%; in assay [12], 15%. Besides, the Inhibition in assay [13] was found to be 22%.
